In PubChem BioAssay AID623874 (Vanderbilt Specialized Chemistry Center, 2012):
Activity calls are given as the source filed them.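 The calls were made as follows: active = glutamate fold shift at least 2 as enhancer or at most 0.5 as blocker, actives on both sides; inactive = the rest.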

Target: Metabotropic glutamate receptor 1 (Rattus norvegicus) (UniProt P23385)
Experiment: rat mGlu1 modulation, glutamate curve fold shift, SAR follow-up, selectivity assay for mGlu4 PAM lead optimization, cell-based, calcium flux (AID 623874)
Conditions: rat mGlu1 cells, Fluo-4 calcium flux, glutamate CRC shift; at 10 µM
Outline: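 Schedule: about 2.5 min compound pre-incubation before glutamate addition; assay system: cells loaded with Fluo-4 calcium indicator dye; medium: HEPES-buffered HBSS plus probenecid, pH 7.3; reagent: glutamate as agonist, added after test compound; detection: Fluo-4 calcium fluorescence; doses: single test compound dose, 10 µM final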

Sequence of Metabotropic glutamate receptor 1 (Rattus norvegicus) (P23385 whole entry, looked up): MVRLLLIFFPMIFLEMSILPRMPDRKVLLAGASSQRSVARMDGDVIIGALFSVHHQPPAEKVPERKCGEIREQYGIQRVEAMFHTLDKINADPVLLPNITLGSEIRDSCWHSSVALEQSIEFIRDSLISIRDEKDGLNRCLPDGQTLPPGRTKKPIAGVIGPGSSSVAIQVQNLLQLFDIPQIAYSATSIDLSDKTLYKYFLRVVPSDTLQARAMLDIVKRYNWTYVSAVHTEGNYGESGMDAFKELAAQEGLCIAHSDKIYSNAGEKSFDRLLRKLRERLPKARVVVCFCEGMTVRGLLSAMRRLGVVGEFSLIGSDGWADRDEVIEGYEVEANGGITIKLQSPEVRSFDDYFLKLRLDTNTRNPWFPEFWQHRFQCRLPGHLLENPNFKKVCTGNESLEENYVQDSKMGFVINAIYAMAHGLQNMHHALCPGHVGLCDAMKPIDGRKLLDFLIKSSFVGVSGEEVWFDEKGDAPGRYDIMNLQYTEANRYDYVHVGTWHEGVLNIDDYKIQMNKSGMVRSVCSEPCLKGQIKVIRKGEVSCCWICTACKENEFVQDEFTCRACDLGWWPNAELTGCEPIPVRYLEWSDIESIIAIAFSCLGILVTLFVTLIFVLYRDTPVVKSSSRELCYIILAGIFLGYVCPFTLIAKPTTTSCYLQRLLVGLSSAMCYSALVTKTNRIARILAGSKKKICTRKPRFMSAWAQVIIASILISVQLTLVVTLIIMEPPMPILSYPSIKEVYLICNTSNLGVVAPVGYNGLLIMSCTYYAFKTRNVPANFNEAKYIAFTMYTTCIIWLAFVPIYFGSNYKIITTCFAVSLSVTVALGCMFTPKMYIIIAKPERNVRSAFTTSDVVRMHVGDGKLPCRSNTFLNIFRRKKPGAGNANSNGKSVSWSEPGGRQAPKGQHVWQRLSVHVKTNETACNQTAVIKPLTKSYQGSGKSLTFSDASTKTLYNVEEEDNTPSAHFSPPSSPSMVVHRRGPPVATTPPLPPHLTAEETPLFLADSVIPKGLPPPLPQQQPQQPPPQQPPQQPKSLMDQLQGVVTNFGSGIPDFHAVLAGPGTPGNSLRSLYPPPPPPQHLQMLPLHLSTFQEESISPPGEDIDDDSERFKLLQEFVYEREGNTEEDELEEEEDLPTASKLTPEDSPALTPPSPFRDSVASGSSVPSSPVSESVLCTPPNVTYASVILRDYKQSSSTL

## O=C(Nc1cccc(Cl)c1)c1ccccn1
  fold shift: 1.17 (inactive)
